Measured values published in PMC8268672 (Bioorganic Chemistry, 2021).
In brackets after ≈: the same amount, converted by molar mass. Like-named read-outs stand apart in the source and are kept apart here.

Tests used:
[1] = tested on: Escherichia coli (ATCC 8739); assay: MIC, broth microdilution; assay type: cell-based; settings: ATCC8739, read-out: Minimum inhibitory concentration (MIC), EC
Summary of the method: (§1)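 Broth microdilution per CLSI in Mueller-Hinton broth, using two-fold serial dilutions of test compound and reference drugs from 512 to 0.25. Bacterial broth cultures were grown 2-6 h to 0.5 McFarland turbidity, then diluted with sterile solution to the final inoculum. MIC is reported in µg/mL.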

[2] = tested on: Pseudomonas aeruginosa (MCCB 0035); assay: MIC, broth microdilution; assay type: cell-based; settings: read-out: Minimum inhibitory concentration (MIC), PA
Summary of the method: as §1

[3] = tested on: Klebsiella aerogenes (NCIM-2098); assay: MIC, broth microdilution; assay type: cell-based; settings: NCIM2098, read-out: Minimum inhibitory concentration (MIC), KA
Summary of the method: (§2)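 Antibacterial MICs by CLSI broth microdilution in Mueller-Hinton broth. Test compounds and standard drugs are serially diluted two-fold from 512 to 0.25. The bacterial broth culture is grown 2-6 h to a 0.5 McFarland turbidity, then adjusted with sterile solution to the final inoculum.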

[4] = tested on: Staphylococcus aureus (ATCC 29213); assay: MIC, broth microdilution; assay type: cell-based; settings: ATCC29213, read-out: Minimum inhibitory concentration (MIC), SA
Summary of the method: as §2

[5] = tested on: Bacillus cereus (NCIM-2458); assay: MIC, broth microdilution; assay type: cell-based; settings: NCIM2458, read-out: Minimum inhibitory concentration (MIC), BC
Summary of the method: as §1

[6] = tested on: Aspergillus niger (NCIM 2191); assay: MIC, broth microdilution; assay type: cell-based; settings: NCIM2191, read-out: Minimum inhibitory concentration (MIC), AN
Summary of the method: (§3)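 Antifungal MICs by CLSI broth microdilution in Sabouraud liquid medium. Test compounds and standard drugs are serially diluted two-fold from 512 to 0.25. The fungal broth culture is grown 24 h at 35 °C to a 0.5 McFarland turbidity, then adjusted with sterile solution to the final inoculum.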

[7] = tested on: Candida albicans (NCIM 2087); assay: MIC, broth microdilution; assay type: cell-based; settings: NCIM2087, read-out: Minimum inhibitory concentration (MIC), CA
Summary of the method: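 CLSI broth microdilution in Sabouraud liquid medium, with test compound two-fold serially diluted from 512 to 0.25. Fungal broth culture grown 24 h at 35 °C to 0.5 McFarland turbidity, then adjusted with sterile solution to a final […] inoculum. MIC expressed in µg/mL.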

[8] = tested on: Aspergillus fumigatus (NCIM 2081); assay: MIC, broth microdilution; assay type: cell-based; settings: NCIM2081, read-out: Minimum inhibitory concentration (MIC), AF
Summary of the method: as §3

[9] = tested on: Cryptococcus neoformans (ATCC 9011); assay: MIC, broth microdilution; assay type: cell-based; settings: ATCC9011, read-out: Minimum inhibitory concentration (MIC), CN
Summary of the method: as §3

[10] = tested on: Escherichia coli (ATCC 8739); assay: Agar disk diffusion, inhibition zone; assay type: cell-based; settings: 100 µg/8 mm disc, triplicate, mean ± SD
Summary of the method: (§4)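 Agar disk diffusion on Mueller-Hinton agar plates seeded with a standard bacterial suspension. Test compound stock in DMSO, diluted with distilled water; 8 mm sterile filter-paper discs soaked in the solution. Ampicillin was the reference. Plates incubated at 35 °C for 24 h, in triplicate. Read-out is the average inhibition-zone diameter (mm) around each disc.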

[11] = tested on: Pseudomonas aeruginosa (MCCB 0035); assay: Agar disk diffusion, inhibition zone; assay type: cell-based; settings: 100 µg/8 mm disc, triplicate, mean ± SD
[12] = tested on: Salmonella typhimurium (NCIM-2501); assay: Agar disk diffusion, inhibition zone; assay type: cell-based; settings: 100 µg/8 mm disc, triplicate, mean ± SD
[13] = tested on: Klebsiella aerogenes (NCIM-2098); assay: Agar disk diffusion, inhibition zone; assay type: cell-based; settings: 100 µg/8 mm disc, triplicate, mean ± SD
[14] = tested on: Staphylococcus aureus (ATCC 29213); assay: Agar disk diffusion, inhibition zone; assay type: cell-based; settings: 100 µg/8 mm disc, triplicate, mean ± SD
Summary of the method: as §4

[15] = tested on: Bacillus cereus (NCIM-2458); assay: Agar disk diffusion, inhibition zone; assay type: cell-based; settings: 100 µg/8 mm disc, triplicate, mean ± SD
[16] = tested on: Lactobacillus casei (NCIM-2651); assay: Agar disk diffusion, inhibition zone; assay type: cell-based; settings: 100 µg/8 mm disc, triplicate, mean ± SD
[17] = tested on: Streptococcus pneumonia (ATCC 49619); assay: Agar disk diffusion, inhibition zone; assay type: cell-based; settings: 100 µg/8 mm disc, triplicate, mean ± SD
[18] = tested on: Aspergillus niger (NCIM 2191); assay: Agar disk diffusion, inhibition zone; assay type: cell-based; settings: 100 µg/8 mm disc, triplicate, mean ± SD
Summary of the method: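 For the fungal strain, discs soaked in test compound solution (DMSO stock diluted with distilled water) sat on seeded Mueller-Hinton agar. Clotrimazole was the reference. Incubation ran 48 h at 35 °C, in triplicate. Zone of growth inhibition recorded in mm as the mean diameter around each disc.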

[19] = tested on: Candida albicans (NCIM 2087); assay: Agar disk diffusion, inhibition zone; assay type: cell-based; settings: 100 µg/8 mm disc, triplicate, mean ± SD
[20] = tested on: Aspergillus fumigatus (NCIM 2081); assay: Agar disk diffusion, inhibition zone; assay type: cell-based; settings: 100 µg/8 mm disc, triplicate, mean ± SD
[21] = tested on: Cryptococcus neoformans (ATCC 9011); assay: Agar disk diffusion, inhibition zone; assay type: cell-based; settings: 100 µg/8 mm disc, triplicate, mean ± SD
Vaccinia virus = assay: microbe, parasite or virus in culture; assay type: cell-based; settings: Orthopoxvirus vaccinia, HEL, read-out: Antiviral EC50, Vaccinia virus
Adeno virus-2 = assay: CPE reduction assay in HEL cells; assay type: cell-based; settings: read-out: Antiviral EC50, Adeno virus-2
Human Coronavirus (229E) = assay: CPE reduction assay in HEL cells; assay type: cell-based; settings: read-out: Antiviral EC50, Human Coronavirus (229E)
Para-influenza-3 virus = assay: CPE reduction assay in Vero cells; assay type: cell-based, Parainfluenza-3 virus; settings: Vero, read-out: Antiviral EC50, Para-influenza-3 virus
Reovirus-1 = assay: CPE reduction assay in Vero cells; assay type: cell-based; settings: read-out: Antiviral EC50, Reovirus-1
Sindbis virus = assay: CPE reduction assay in Vero cells; assay type: cell-based; settings: read-out: Antiviral EC50, Sindbis virus
Coxsackie virus B4 = assay: CPE reduction assay in Vero cells; assay type: cell-based; settings: Enterovirus B, read-out: Antiviral EC50, Coxsackie virus B4
Punta Toro virus = assay: CPE reduction assay in Vero cells; assay type: cell-based; settings: read-out: Antiviral EC50, Punta Toro virus
Yellow Fever virus = assay: microbe, parasite or virus in culture; assay type: cell-based; settings: Yellow fever virus, Vero, read-out: Antiviral EC50, Yellow Fever virus
[22] = tested on: Influenza A/H1N1 A/Ned/378/05; assay: CPE reduction assay in MDCK cells; assay type: cell-based; settings: Influenza A virus
[23] = tested on: Influenza A/H3N2 A/HK/7/87; assay: CPE reduction assay in MDCK cells; assay type: cell-based; settings: Influenza A virus
Influenza B B/Ned/537/05 = assay: CPE reduction assay in MDCK cells; assay type: cell-based; settings: Influenza B virus, read-out: Antiviral EC50, Influenza B B/Ned/537/05, MTS
[24] = tested on: Human embryonic lung (HEL) cells; settings: HEL cell cultures; microscopically detectable alteration of normal cell morphology
Vero cells = settings: Vero cell cultures; microscopically detectable alteration of normal cell morphology
[25] = tested on: Madin Darby canine kidney (MDCK) cells; settings: dog
MT4 cells = settings: MT4 cell cultures; colorimetric MTT cell viability assay
[26] = read-out: Antiviral EC50, Influenza A/H1N1 A/Ned/378/05, MTS
[27] = read-out: Antiviral EC50, Influenza A/H1N1 A/Ned/378/05, visual CPE score
[28] = read-out: Antiviral EC50, Influenza A/H3N2 A/HK/7/87, MTS
[29] = read-out: Antiviral EC50, Influenza A/H3N2 A/HK/7/87, visual CPE score

SMILES	MIC [1]	MIC [2]	MIC [3]	MIC [4]	MIC [5]	MIC [6]	MIC [7]	MIC [8]	MIC [9]	Diameter of growth inhibition zone, EC [10]	Diameter of growth inhibition zone, PA [11]	Diameter of growth inhibition zone, ST [12]	Diameter of growth inhibition zone, KA [13]	Diameter of growth inhibition zone, SA [14]	Diameter of growth inhibition zone, BC [15]	Diameter of growth inhibition zone, LC [16]	Diameter of growth inhibition zone, SP [17]	Diameter of growth inhibition zone, AN [18]	Diameter of growth inhibition zone, CA [19]	Diameter of growth inhibition zone, AF [20]	other results
Cc1ccc(S(=O)(=O)N2C(=O)CSC2c2ccccc2O)cc1 (stereo not drawn) [5k, 2-(2-Hydroxyphenyl)-3-[(4-methylphenyl)sulfonyl]-1,3-thiazolidin-4-one]	32 µg/mL (≈ 91.6 µM)	32 µg/mL (≈ 91.6 µM)	32 µg/mL (≈ 91.6 µM)	64 µg/mL (≈ 183 µM)	64 µg/mL (≈ 183 µM)	32 µg/mL (≈ 91.6 µM)	16 µg/mL (≈ 45.8 µM)	32 µg/mL (≈ 91.6 µM)	64 µg/mL (≈ 183 µM)	18.8 ± 0.9 mm	17.5 ± 0.6 mm	10 ± 0.8 mm	12 ± 0.48 mm	16 ± 0.32 mm	10 ± 0.3 mm	10 ± 1.25 mm	08 ± 0.3 mm	15 ± 0.93 mm	16 ± 0.32 mm	13 ± 1.5 mm	Diameter of growth inhibition zone, CN [21]: 11 ± 1.2 mm; EC50 (Vaccinia virus): > 100 µM; EC50 (Adeno virus-2): > 100 µM; EC50 (Human Coronavirus (229E)): > 100 µM; EC50 (Para-influenza-3 virus): > 100 µM; EC50 (Reovirus-1): > 100 µM; EC50 (Sindbis virus): > 100 µM; EC50 (Coxsackie virus B4): > 100 µM; EC50 (Punta Toro virus): > 100 µM; EC50 (Yellow Fever virus): > 100 µM; EC50 [22, 26]: > 100 µM; EC50 [22, 27]: > 100 µM; EC50 [23, 28]: > 100 µM; EC50 [23, 29]: > 100 µM; EC50 (Influenza B B/Ned/537/05): > 100 µM; Minimum cytotoxic conc. [24]: >100 µM; Minimum cytotoxic conc. (Vero cells): >100 µM; Cytotoxicity, Minimum cytotoxic conc. [25]: >100 µM; Minimum cytotoxic conc. (MT4 cells): >125 µM
Cc1ccc(S(=O)(=O)N2C(=O)CSC2c2ccc(O)cc2)cc1 (stereo not drawn) [5m, 2-(4-Hydroxyphenyl)-3-[(4-methylphenyl)sulfonyl]-1,3-thiazolidin-4-one]	16 µg/mL (≈ 45.8 µM)	16 µg/mL (≈ 45.8 µM)	64 µg/mL (≈ 183 µM)	32 µg/mL (≈ 91.6 µM)	64 µg/mL (≈ 183 µM)	64 µg/mL (≈ 183 µM)	32 µg/mL (≈ 91.6 µM)	128 µg/mL (≈ 366 µM)	64 µg/mL (≈ 183 µM)	15.9 ± 0.23 mm	15.2 ± 0.96 mm	12 ± 0.4 mm	10 ± 0.4 mm	13 ± 0.63 mm	10 ± 0.6 mm	14 ± 0.64 mm	12 ± 2.1 mm	13 ± 0.6 mm	15 ± 0.35 mm	10 ± 1.2 mm	Diameter of growth inhibition zone, CN [21]: 13 ± 1.4 mm; EC50 (Vaccinia virus): > 100 µM; EC50 (Adeno virus-2): > 100 µM; EC50 (Human Coronavirus (229E)): > 100 µM; EC50 (Para-influenza-3 virus): > 100 µM; EC50 (Reovirus-1): > 100 µM; EC50 (Sindbis virus): > 100 µM; EC50 (Coxsackie virus B4): > 100 µM; EC50 (Punta Toro virus): > 100 µM; EC50 (Yellow Fever virus): > 100 µM; EC50 [22, 26]: > 100 µM; EC50 [22, 27]: > 100 µM; EC50 [23, 28]: > 100 µM; EC50 [23, 29]: > 100 µM; EC50 (Influenza B B/Ned/537/05): > 100 µM; Minimum cytotoxic conc. [24]: >100 µM; Minimum cytotoxic conc. (Vero cells): >100 µM; Cytotoxicity, Minimum cytotoxic conc. [25]: >100 µM; Minimum cytotoxic conc. (MT4 cells): >125 µM
Cc1ccc(S(=O)(=O)N2C(=O)CSC2c2ccccc2[N+](=O)[O-])cc1 (stereo not drawn) [5o, 3-[(4-Methylphenyl)sulfonyl]-2-(2-nitrophenyl)-1,3-thiazolidin-4-one]	16 µg/mL (≈ 42.3 µM)	32 µg/mL (≈ 84.6 µM)	32 µg/mL (≈ 84.6 µM)	16 µg/mL (≈ 42.3 µM)	64 µg/mL (≈ 169 µM)	16 µg/mL (≈ 42.3 µM)	8 µg/mL (≈ 21.1 µM)	16 µg/mL (≈ 42.3 µM)	2 µg/mL (≈ 5.28 µM)	16 ± 0.9 mm	15 ± 1.1 mm	10 ± 0.8 mm	12 ± 0.34 mm	15 ± 1.5 mm	10 ± 0.6 mm	12 ± 0.66 mm	10 ± 1.5 mm	19 ± 1.5 mm	20 ± 1.1 mm	18 ± 0.9 mm	Diameter of growth inhibition zone, CN [21]: 19 ± 1.2 mm; EC50 (Vaccinia virus): > 100 µM; EC50 (Adeno virus-2): > 100 µM; EC50 (Human Coronavirus (229E)): > 100 µM; EC50 (Para-influenza-3 virus): > 100 µM; EC50 (Reovirus-1): > 100 µM; EC50 (Sindbis virus): > 100 µM; EC50 (Coxsackie virus B4): > 100 µM; EC50 (Punta Toro virus): > 100 µM; EC50 (Yellow Fever virus): > 100 µM; EC50 [22, 26]: > 100 µM; EC50 [22, 27]: > 100 µM; EC50 [23, 28]: > 100 µM; EC50 [23, 29]: > 100 µM; EC50 (Influenza B B/Ned/537/05): > 100 µM; Minimum cytotoxic conc. [24]: >100 µM; Minimum cytotoxic conc. (Vero cells): >100 µM; Cytotoxicity, Minimum cytotoxic conc. [25]: >100 µM; Minimum cytotoxic conc. (MT4 cells): >125 µM
